From ChEMBL document CHEMBL1138552, “Synthesis of modified pyrimidine bases and positive impact of chemically reactive substituents on their in vitro antiproliferative activity” (Eur J Med Chem, 2009)

Experiments:
HeLa [1] = test: Growth inhibition of human HeLa cells after 72 hrs by MTT assay; type: functional, cell-based
How it was run: (§1)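 Cells were seeded on day 0 at 1 × 10⁴–3 × 10⁴ cells/mL according to doubling time. Compound was added in 10-fold dilutions (10⁻⁸–10⁻⁴ M) from DMSO stocks (final DMSO ≤0.25%, solvent control run) and incubated 72 h. Percentage of growth was calculated, four parallel samples in three experiments. IC50 was derived by linear regression between the concentrations bracketing PG 50; if none fell below, the result was reported as >highest concentration.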

MIA PaCa-2 = test: Growth inhibition of human MIAPaCa2 cells after 72 hrs by MTT assay; type: functional, cell-based; settings: MIA PaCa-2, 72 h; how it was run: as §1
SW-620 = test: Growth inhibition of human SW620 cells after 72 hrs by MTT assay; type: functional, cell-based; settings: SW-620, 72 h; how it was run: as §1
MCF7 = test: Growth inhibition of human MCF7 cells after 72 hrs by MTT assay; type: functional, cell-based; settings: MCF7, 72 h
How it was run: as §1, with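 “time.” for “time. Compound was added in 10-fold dilutions (10⁻⁸–10⁻⁴ M) from DMSO stocks (final DMSO ≤0.25%, solvent control run) and incubated 72 h.”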

NCI-H460 = test: Growth inhibition of human H460 cells after 72 hrs by MTT assay; type: functional, cell-based; settings: NCI-H460, 72 h; how it was run: as §1
HaCaT = test: Growth inhibition of human HaCaT cells after 72 hrs by MTT assay; type: cell-based; how it was run: as §1
HeLa [2] = test: Cell cycle arrest in human HeLa cells assessed as accumulation at subG1 phase at 20 uM after 48 hrs by flow cytometry; type: functional
How it was run: (§2)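 Seeded 2 × 10⁵ cells per well; compound added after 24 h. At 24, 48 and 72 h post-treatment, attached cells were trypsinized and pooled with floating cells. Cells were PBS-washed, fixed in 70% ethanol, then stained with propidium iodide plus RNase A. DNA histograms came from 20 000 events per sample and gave the phase percentages. At least two experiments were run in triplicate, with Student t-test (p < 0.05).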

HeLa [3] = test: Cell cycle arrest in human HeLa cells assessed as accumulation at subG1 phase at 20 uM after 24 hrs by flow cytometry; type: functional; how it was run: as §2
HeLa [4] = test: Cell cycle arrest in human HeLa cells assessed as accumulation at subG1 phase at 20 uM after 72 hrs by flow cytometry; type: functional; how it was run: as §2
HeLa [5] = test: Cell cycle arrest in human HeLa cells assessed as accumulation at G0/G1 phase at 20 uM after 24 hrs by flow cytometry; type: functional; how it was run: as §2
HeLa [6] = test: Cell cycle arrest in human HeLa cells assessed as accumulation at G0/G1 phase at 20 uM after 48 hrs by flow cytometry; type: functional; how it was run: as §2
HeLa [7] = test: Cell cycle arrest in human HeLa cells assessed as accumulation at G0/G1 phase at 20 uM after 72 hrs by flow cytometry; type: functional; how it was run: as §2
HeLa [8] = test: Cell cycle arrest in human HeLa cells assessed as accumulation at S phase at 20 uM after 24 hrs by flow cytometry; type: functional; how it was run: as §2
HeLa [9] = test: Cell cycle arrest in human HeLa cells assessed as accumulation at S phase at 20 uM after 48 hrs by flow cytometry; type: functional; how it was run: as §2
HeLa [10] = test: Cell cycle arrest in human HeLa cells assessed as accumulation at S phase at 20 uM after 72 hrs by flow cytometry; type: functional; how it was run: as §2
HeLa [11] = test: Cell cycle arrest in human HeLa cells assessed as accumulation at G2/M phase at 20 uM after 24 hrs by flow cytometry; type: functional; how it was run: as §2
HeLa [12] = test: Cell cycle arrest in human HeLa cells assessed as accumulation at G2/M phase at 20 uM after 48 hrs by flow cytometry; type: functional; how it was run: as §2
HeLa [13] = test: Cell cycle arrest in human HeLa cells assessed as accumulation at G2/M phase at 20 uM after 72 hrs by flow cytometry; type: functional; how it was run: as §2
HeLa [14] = test: Cell cycle arrest in human HeLa cells assessed as accumulation at subG1 phase at 10 uM after 72 hrs by flow cytometry; type: functional
How it was run: (§3)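 HeLa cells seeded at 2 × 10⁵ per well; compound added after 24 h. At 24, 48 and 72 h, attached and floating cells were pooled, PBS-washed, fixed in 70% ethanol, then stained with propidium iodide plus RNase A. Flow cytometry counted 20 000 events, and phase percentages came from DNA histograms. At least two experiments in triplicate; Student t-test (p < 0.05).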

HeLa [15] = test: Cell cycle arrest in human HeLa cells assessed as accumulation at subG1 phase at 10 uM after 48 hrs by flow cytometry; type: functional; how it was run: as §3
HeLa [16] = test: Cell cycle arrest in human HeLa cells assessed as accumulation at subG1 phase at 10 uM after 24 hrs by flow cytometry; type: functional; how it was run: as §3
HeLa [17] = test: Cell cycle arrest in human HeLa cells assessed as accumulation at G2/M phase at 10 uM after 48 hrs by flow cytometry; type: functional; how it was run: as §3
HeLa [18] = test: Cell cycle arrest in human HeLa cells assessed as accumulation at G2/M phase at 10 uM after 72 hrs by flow cytometry; type: functional; how it was run: as §3
HeLa [19] = test: Cell cycle arrest in human HeLa cells assessed as accumulation at G2/M phase at 10 uM after 24 hrs by flow cytometry; type: functional; how it was run: as §3
HeLa [20] = test: Cell cycle arrest in human HeLa cells assessed as accumulation at S phase at 10 uM after 72 hrs by flow cytometry; type: functional; how it was run: as §3
HeLa [21] = test: Cell cycle arrest in human HeLa cells assessed as accumulation at S phase at 10 uM after 48 hrs by flow cytometry; type: functional; how it was run: as §3
HeLa [22] = test: Cell cycle arrest in human HeLa cells assessed as accumulation at S phase at 10 uM after 24 hrs by flow cytometry; type: functional; how it was run: as §3
HeLa [23] = test: Cell cycle arrest in human HeLa cells assessed as accumulation at G0/G1 phase at 10 uM after 72 hrs by flow cytometry; type: functional; how it was run: as §3
HeLa [24] = test: Cell cycle arrest in human HeLa cells assessed as accumulation at G0/G1 phase at 10 uM after 48 hrs by flow cytometry; type: functional; how it was run: as §3
HeLa [25] = test: Cell cycle arrest in human HeLa cells assessed as accumulation at G0/G1 phase at 10 uM after 24 hrs by flow cytometry; type: functional; how it was run: as §3

SMILES | IC50 (HeLa [1]) [µM] | IC50 (MIA PaCa-2) [µM] | IC50 (SW-620) [µM] | IC50 (MCF7) [µM] | IC50 (NCI-H460) [µM] | also measured
Cc1cc(=O)[nH]c(=O)n1COC(CO)CO | > 100 | > 100 | > 100 | > 100 | > 100 | 
Nc1cn(COC(CO)CO)c(=O)[nH]c1=O | > 100 | > 100 | > 100 | > 100 | > 100 | 
O=c1ccn(COC(CO)CO)c(=O)[nH]1 | > 100 | > 100 | > 100 | > 100 | > 100 | 
O=C(CCl)Nc1c[nH]c(=O)[nH]c1=O | 4 | 17 | 12 | 15 | 14 | IC50 (HaCaT): > 100 µM; Activity (HeLa [2]): 14%; Activity (HeLa [3]): 12%; Activity (HeLa [4]): 25%; Activity (HeLa [5]): 50%; Activity (HeLa [6]): 48%; Activity (HeLa [7]): 50%; Activity (HeLa [8]): 43%; Activity (HeLa [9]): 45%; Activity (HeLa [10]): 48%; Activity (HeLa [11]): 6%; Activity (HeLa [12]): 7%; Activity (HeLa [13]): 8%
O=c1[nH]c(=O)n(COC(CO)CO)cc1O | > 100 | > 100 | > 100 | > 100 | > 100 | 
Cc1ccc(S(=O)(=O)Nc2ccn(C)c(=O)n2)cc1 | > 100 | > 100 | > 100 | > 100 | > 100 | 
CSc1cc[nH]c(=O)n1 | > 100 | > 100 | > 100 | > 100 | > 100 | 
Cc1ccc(S(=O)(=O)Nc2cc[nH]c(=O)n2)cc1 | > 100 | > 100 | > 100 | 27 | > 100 | 
N[C@H](CSCC(=O)Nc1c[nH]c(=O)[nH]c1=O)C(=O)O | 86 | 80 | 70 | > 100 | > 100 | 
COc1ccc(CSCCN(CCSCc2ccc(OC)cc2)CC(=O)Nc2c[nH]c(=O)[nH]c2=O)cc1 | 4 | 3 | 70 | > 100 | 76 | IC50 (HaCaT): 9 µM; Activity (HeLa [2]): 24%; Activity (HeLa [3]): 17%; Activity (HeLa [4]): 58%; Activity (HeLa [5]): 56%; Activity (HeLa [6]): 59%; Activity (HeLa [7]): 43%; Activity (HeLa [8]): 24%; Activity (HeLa [9]): 27%; Activity (HeLa [10]): 44%; Activity (HeLa [11]): 20%; Activity (HeLa [12]): 13%; Activity (HeLa [13]): 13%
CC(C)(C)OC(=O)NCCNCC(=O)Nc1c[nH]c(=O)[nH]c1=O | 50 | 50 | 50 | > 100 | > 100 | 
Cn1ccc(N)nc1=O | 12 | > 100 | > 100 | > 100 | > 100 | 
NCC(=O)Nc1c[nH]c(=O)[nH]c1=O | > 100 | > 100 | > 100 | > 100 | > 100 | 
O=C(CCl)Nc1cn(COC(CO)CO)c(=O)[nH]c1=O | 12 | 18 | 19 | 32 | 24 | IC50 (HaCaT): > 100 µM
Cn1cc(CO)c(N)nc1=O | > 100 | > 100 | > 100 | > 100 | > 100 | 
O=c1[nH]cc(F)c(=O)[nH]1 [FLUOROURACIL] | 4 | 10 | 9 |  | 2 | Activity (HeLa [14]): 26%; Activity (HeLa [15]): 12%; Activity (HeLa [16]): 10%; Activity (HeLa [17]): 0%; Activity (HeLa [18]): 0%; IC50 (HaCaT): 0.4 µM; Activity (HeLa [19]): 1%; Activity (HeLa [20]): 43%; Activity (HeLa [21]): 41%; Activity (HeLa [22]): 39%; Activity (HeLa [23]): 57%; Activity (HeLa [24]): 59%; Activity (HeLa [25]): 60%
O=c1[nH]c(=O)n(COC(CO)CO)cc1I [IODACYCLUR] | 30 | > 100 | > 100 | > 100 | > 100 | 
Cc1c(I)c(=O)[nH]c(=O)n1COC(CO)CO [IODMETACYCLUR] | 73 | > 100 | > 100 | > 100 | > 100 | 
O=c1nc(NO)cc[nH]1 [N4-hydroxycytosine] | > 100 | > 100 | > 100 | > 100 | > 100 | 
